High-throughput results: PubChem, Johns Hopkins Ion Channel Center
The list is not random: actives were taken first. Their share in the collection is about 3.5%.
RGS4 pot: potentiators or activators of RGS4; HEK293 M3R/inducible RGS4, carbachol calcium flux Fluo4; hits give low values; B-score at 10 µM; 0.92% of 310,000 active;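 active = B-score of the integrated calcium signal more than 4 SD below the library mean, with starting fluorescence not abnormally high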;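 also: negative B-score means reduced calcium response which marks RGS4 activation or potentiation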
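Test system: HEK293 cells with stable M3R and inducible RGS4; also added: carbachol at ECmax as muscarinic agonist stimulus; schedule: dye loading 30 min 37 °C, buffer rest 30 min RT; technique: kinetic calcium fluorescence imaging with Fluo4-AM dye, 2 µM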
MrgX1 antag: human MrgX1 receptor antagonism, primary screen | Q96LB2 | MRGX1-HEK293 calcium flux, Fluo-4, BAM8-22 antagonism; hits give low values | B-score at 10 µM | 1.3% of 310,000 active | AID 588676;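 active = calcium-response B-score plate-corrected more than 3 library SD below zero, starting fluorescence within 5 deviations, no agonist response on first addition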;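 also: peak minus trough fluorescence over baseline after final BAM8-22 challenge near maximal dose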
Target sequence (Q96LB2 whole entry, looked up): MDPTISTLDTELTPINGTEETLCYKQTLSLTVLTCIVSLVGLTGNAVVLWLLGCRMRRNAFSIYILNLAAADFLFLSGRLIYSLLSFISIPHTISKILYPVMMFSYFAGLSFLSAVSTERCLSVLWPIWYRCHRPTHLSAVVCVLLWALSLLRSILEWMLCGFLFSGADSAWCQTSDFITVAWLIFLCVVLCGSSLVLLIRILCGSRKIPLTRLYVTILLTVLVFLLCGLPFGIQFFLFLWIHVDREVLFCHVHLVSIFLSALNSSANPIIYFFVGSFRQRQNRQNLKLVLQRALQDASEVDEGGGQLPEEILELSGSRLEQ
MrgX1 agonist: activates human MrgX1 receptor signaling | Q96LB2 | MrgX1-HEK293 cells, Fluo-4 calcium fluorescence, agonist mode; hits give high values | B-score at 10 µM | 0.44% of 310,000 active;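 active = calcium response B-score plate-corrected fluorescence ratio at least 3 library SD, with starting fluorescence B-score inside 5 SD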
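Material: MrgX1-expressing HEK293 cells; input: 15,000 cells per well; doses: test compound given as first of three sequential additions; schedule: overnight plating before 1 h dye loading; technique: Fluo-4 NW calcium-flux fluorescence, kinetic read; evaluation: baseline-normalised fluorescence change ratio, B-scored; control set: plate-wise positive and negative controls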
RGS4 block: human RGS4 inhibition; 0.45% of 310,000 active; HEK293 M3R/RGS4 inducible, Fluo-4 calcium flux; hits give high values; triggered by carbachol at its EC20; B-score at 10 µM;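 active = B-score, a plate-corrected calcium signal, over three deviations above library mean, with baseline fluorescence within five deviations of library mean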;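 also: RGS4 expression induced by doxycycline in cells with stable M3 receptor; B-score is computed from the integrated fluorescence ratio over baseline after carbachol; higher B-score means a larger calcium signal and so more RGS4 inhibition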
Target sequence (P49798 whole entry, looked up): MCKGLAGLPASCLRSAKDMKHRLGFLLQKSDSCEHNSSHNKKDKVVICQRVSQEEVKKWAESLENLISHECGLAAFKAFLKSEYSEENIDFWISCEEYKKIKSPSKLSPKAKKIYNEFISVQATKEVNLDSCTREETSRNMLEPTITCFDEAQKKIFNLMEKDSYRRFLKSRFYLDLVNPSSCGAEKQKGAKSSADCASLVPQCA
MrgX1 PAM: human MrgX1 positive allosteric modulation, primary screen. MrgX1-HEK293, Fluo-4 calcium flux, FDSS; hits give high values. B-score at 10 µM. AID 588675. 0.63% of 310,000 active;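 active = plate-corrected calcium response at least 3 library SD above typical, normal starting fluorescence, not activating the receptor alone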;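 also: compound read alongside a low EC10 to EC30 dose of BAM8-22 agonist; peak minus trough fluorescence over baseline measured at the second addition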
Numbers stand for hits; n = inactive; x = not tested or not shown.

SMILES	RGS4 pot	MrgX1 antag	MrgX1 agonist	RGS4 block	MrgX1 PAM
Cc1cc2nc(/C=C/c3nc4cc(C)c(C)cc4[nH]3)[nH]c2cc1C	n	n	n	n	n
O=C(NCCN1C(=O)S/C(=C\c2ccc(OC(F)F)cc2)C1=O)[C@@H]1CCCN1C(=O)c1cccs1	n	n	n	n	8.2
Cc1ccc(N(C(=O)Cc2cccs2)C(C(=O)NC2CCCCC2)c2ccccn2)cc1C (configuration not stated)	n	n	n	n	10
O=C(O)CN1C(=O)/C(=C/C=C/c2ccccc2)SC1=S	n	n	n	n	n
Cc1cccc(C)c1OCC(=O)Nc1ccccc1N1CCCCC1	n	n	n	n	7.4
CCNC(=S)N/N=C/c1ccc(OCc2ccc(C(=O)OC)cc2)cc1	n	-4.68	n	n	n
CCOc1ccc(-c2nnc3n2N=C(c2ccc(OC)cc2)CS3)cc1	n	n	n	n	n
COC(=O)COn1c(SCC(=O)OC)nc2ccccc2c1=O	n	-4.6	n	n	n
CN(C(=O)NC1CC(=O)N(c2ccc3c(c2)OCCO3)C1)c1ccccc1 (configuration not stated)	n	n	n	n	n
O=C(Cn1cnc2c(nnn2Cc2ccc(F)cc2)c1=O)NCc1ccc(F)cc1	n	n	n	n	n
N#C/C(=C/c1ccc(N2CCOCC2)o1)c1ccc(Br)cc1	n	n	39	n	n
N#Cc1cc(-c2ccccc2)nnc1Sc1ccc(F)cc1	n	n	n	n	n
COc1ccc(C(=O)NNC(=O)Cc2ccc(Cl)cc2)cc1	n	n	n	n	n
COc1ccc(-c2csc(NC(=O)c3ccc(OCC(=O)N4CCOCC4)c(OC)c3)n2)cc1	n	-5.1	n	n	n
Cc1csc(NC(=O)NCC2CCCC(CNC(=O)Nc3nc(C)cs3)C2)n1 (configuration not stated)	n	n	n	n	n
CCC(NC(C)C)C(O)c1ccc(O)c(O)c1 (configuration not stated)	n	n	27	n	n
CC1(C)N=C(N)N=C(N)N1c1ccccc1	n	n	n	n	n
CCOc1cc(/C=C(\C#N)C(=O)Nc2ccccc2C(=O)O)ccc1OC(=O)c1ccc(C)cc1	n	-4.9	n	n	n
N#C/C(=C\c1ccc(-c2ccc(C(=O)O)cc2)o1)C(=O)Nc1ccc(F)cc1	n	-4.6	n	n	n
Cc1ccc(CCNC(=O)CSCc2ccc(F)cc2)cc1	n	n	n	n	n
O=c1oc2cc(O)ccc2cc1-c1nc2c(s1)CCc1ccccc1-2	x	n	n	x	n
CC(C)c1ccc(N2C(=O)CC(NNC(=O)c3ccccc3Cl)C2=O)cc1 (configuration not stated)	n	n	n	n	n
C[N+]1(C)CCC(=C2c3ccccc3CC(=O)c3sccc32)CC1	-8.3	n	n	n	n
C[C@@H]1O[C@@H](OC2C(O)C(OCCc3ccc(O)c(O)c3)OC(CO)C2OC(=O)/C=C/c2ccc(O)c(O)c2)[C@H](O)[C@H](O)[C@H]1O (some centres not stated)	n	-5.1	n	n	n
Cc1cc(=O)[nH]c(N/N=C/c2ccc(C)o2)n1	n	-6.6	n	n	n
SMILES	RGS4 pot	MrgX1 antag	MrgX1 agonist	RGS4 block	MrgX1 PAM
Cc1cc(N2CCC(C)CC2)n2ncc(-c3ccccc3)c2n1	-7.34	n	n	n	n
O=C(Nc1cnccn1)Nc1ccc(Cl)cc1Cl	n	n	n	n	n
CCOCCCn1c(=S)[nH]c2cc(C(=O)NCCCN(CC)CC)ccc2c1=O	n	n	n	n	n
CCNC(=S)N(Cc1cc2cc(C)c(C)cc2[nH]c1=O)C1CCCC1	n	n	n	n	n
CC1CCCCN1CCNC(=O)c1ccc2c(c1)N(Cc1cccc(Cl)c1)C(=O)c1ccccc1S2=O (configuration not stated)	-8.2	n	n	n	n
COc1ccc(CN(CCC(c2ccccc2)c2ccc(OC(C)C)cc2)C(=O)CCl)cc1OC (configuration not stated)	-7.1	n	n	n	10
CC1CC=C2C(C#N)=C(N)C(C#N)(C#N)C(c3cccs3)C2C1 (configuration not stated)	n	-5.6	n	n	n
CSc1nnc(C)c(/C=C/Nc2ccc(F)cc2F)n1	n	n	n	n	n
Cc1ccc2cc(CN(CC3CCCO3)C(=O)c3cccs3)c(=O)[nH]c2c1 (configuration not stated)	n	n	n	n	n
Cn1nc(-c2ccc(Cl)cc2)nc2c(=O)n(C)c(=O)nc1-2	n	-4.6	n	n	n
OC1(c2cccs2)CN(c2ccc(Br)cc2)C2=[N+]1CCCS2 (configuration not stated)	-7.2	n	n	n	13
COc1ccc(/C=C/C(=O)c2cc(Cl)ccc2O)c(OC)c1	n	n	n	n	n
COc1cc2c(cc1OC)C(c1cc(OC)c(OC)cc1[N+](=O)[O-])N(C(C)=O)CC2 (configuration not stated)	n	n	n	n	n
CCOC(=O)c1cc2sccc2n1Cc1ccccc1	n	n	n	n	n
O=[N+]([O-])c1ccc(OCCCCN2CCCCC2)cc1	-7.6	n	n	n	n
COc1cc(OC)c(OC)cc1/C=C/C(=O)c1ccc(NS(=O)(=O)c2ccc(C)cc2)cc1	n	-4.8	n	n	n
O=C(Nc1nnc(-c2ccc3c(c2)CCCC3)o1)c1ccccc1Cl	n	n	n	n	n
O=C(N/N=C/c1cn(-c2ccccc2)nc1-c1cccs1)c1ccc(Cl)cc1	-6.95	n	n	n	n
Cc1ncsc1CCC(=O)N1CCCC(Nc2ccc(C(C)C)cc2)C1 (configuration not stated)	n	-6.6	n	n	n
COc1ccccc1-c1cnn2c(NCCc3ccccc3)cc(C)nc12	-7.41	n	n	n	n
CCC1(C)Cc2ccccc2-c2nc(NCCCO)n(C)c(=O)c21 (configuration not stated)	n	n	n	n	n
Cc1cc(C)cc(-n2cc(C(=O)O)c(=O)cc2C)c1	n	n	n	n	n
CC(=O)NCC(=O)N(c1c(C)n(C)n(-c2ccccc2)c1=O)C1(C(=O)NC2CCCC2)CCCCC1	n	n	n	n	15
O=[N+]([O-])c1ccc(Oc2ccc(S(=O)(=O)Nc3ccccc3)cc2)cc1	n	n	n	n	n
CCN(CC)C(=O)CN(c1cc2c(cc1OC)oc1ccccc12)S(=O)(=O)c1ccccc1	x	-9.1	n	x	n
O=C(N/N=C/c1cn(-c2ccccc2)nc1-c1cccnc1)c1ccc(F)cc1	n	n	n	n	n
COc1cc2cc(CN(Cc3nnnn3Cc3ccco3)C3CCCCC3)c(=O)[nH]c2cc1OC	n	n	n	n	n
O=c1[nH]c(/C=C/c2ccc3c(c2)OCO3)c([N+](=O)[O-])c(=O)[nH]1	n	n	n	n	n
